Results: ChEMBL document CHEMBL4138096, “Design, synthesis, molecular docking and cytotoxic evaluation of novel 2-furybenzimidazoles as VEGFR-2 inhibitors” (Eur J Med Chem, 2017)

Columns and labels:
MCF7 [1] = assay: Inhibition of VEGFR2 protein expression in human MCF7 cells at cytotoxic IC50 after 24 hrs by ELISA relative to untreated control; type: functional
Summary of the method: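 MCF-7 cells treated with compound in DMSO for 24 h at 37 °C, humidified 5% CO2. Cells were harvested and homogenised in saline. VEGFR-2 in homogenate was measured by double-antibody sandwich ELISA (monoclonal capture, biotinylated goat polyclonal detection, avidin-biotin-peroxidase, TMB, OD 451 nm). Levels (ng/ml) came from a standard curve as duplicate determinations, and % change was taken versus untreated cells.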

MCF7 [2] = assay: Cytotoxicity against human MCF7 cells assessed as reduction in cell viability after 48 hrs by SRB assay; type: functional, cell-based; conditions: MCF7, 48 h
Summary of the method: (§1)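 Cells seeded and allowed to attach 24 h, then exposed to compound at […] for 48 h at 37 °C, 5% CO2. Fixed, stained with sulforhodamine B, bound dye released in Tris EDTA and read on ELISA reader. IC50 taken from survival curve (surviving fraction vs concentration); mean of four independent experiments.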

HepG2 = assay: Cytotoxicity against human HepG2 cells assessed as reduction in cell viability after 48 hrs by SRB assay; type: functional, cell-based; conditions: HepG2, 48 h; summary of the method: as §1
[3] = target: Vascular endothelial growth factor receptor 2 (Homo sapiens, UniProt P35968); assay: Inhibition of human VEGFR2 using TMB substrate by ELISA
Vascular endothelial growth factor receptor 2, sequence (P35968 whole entry): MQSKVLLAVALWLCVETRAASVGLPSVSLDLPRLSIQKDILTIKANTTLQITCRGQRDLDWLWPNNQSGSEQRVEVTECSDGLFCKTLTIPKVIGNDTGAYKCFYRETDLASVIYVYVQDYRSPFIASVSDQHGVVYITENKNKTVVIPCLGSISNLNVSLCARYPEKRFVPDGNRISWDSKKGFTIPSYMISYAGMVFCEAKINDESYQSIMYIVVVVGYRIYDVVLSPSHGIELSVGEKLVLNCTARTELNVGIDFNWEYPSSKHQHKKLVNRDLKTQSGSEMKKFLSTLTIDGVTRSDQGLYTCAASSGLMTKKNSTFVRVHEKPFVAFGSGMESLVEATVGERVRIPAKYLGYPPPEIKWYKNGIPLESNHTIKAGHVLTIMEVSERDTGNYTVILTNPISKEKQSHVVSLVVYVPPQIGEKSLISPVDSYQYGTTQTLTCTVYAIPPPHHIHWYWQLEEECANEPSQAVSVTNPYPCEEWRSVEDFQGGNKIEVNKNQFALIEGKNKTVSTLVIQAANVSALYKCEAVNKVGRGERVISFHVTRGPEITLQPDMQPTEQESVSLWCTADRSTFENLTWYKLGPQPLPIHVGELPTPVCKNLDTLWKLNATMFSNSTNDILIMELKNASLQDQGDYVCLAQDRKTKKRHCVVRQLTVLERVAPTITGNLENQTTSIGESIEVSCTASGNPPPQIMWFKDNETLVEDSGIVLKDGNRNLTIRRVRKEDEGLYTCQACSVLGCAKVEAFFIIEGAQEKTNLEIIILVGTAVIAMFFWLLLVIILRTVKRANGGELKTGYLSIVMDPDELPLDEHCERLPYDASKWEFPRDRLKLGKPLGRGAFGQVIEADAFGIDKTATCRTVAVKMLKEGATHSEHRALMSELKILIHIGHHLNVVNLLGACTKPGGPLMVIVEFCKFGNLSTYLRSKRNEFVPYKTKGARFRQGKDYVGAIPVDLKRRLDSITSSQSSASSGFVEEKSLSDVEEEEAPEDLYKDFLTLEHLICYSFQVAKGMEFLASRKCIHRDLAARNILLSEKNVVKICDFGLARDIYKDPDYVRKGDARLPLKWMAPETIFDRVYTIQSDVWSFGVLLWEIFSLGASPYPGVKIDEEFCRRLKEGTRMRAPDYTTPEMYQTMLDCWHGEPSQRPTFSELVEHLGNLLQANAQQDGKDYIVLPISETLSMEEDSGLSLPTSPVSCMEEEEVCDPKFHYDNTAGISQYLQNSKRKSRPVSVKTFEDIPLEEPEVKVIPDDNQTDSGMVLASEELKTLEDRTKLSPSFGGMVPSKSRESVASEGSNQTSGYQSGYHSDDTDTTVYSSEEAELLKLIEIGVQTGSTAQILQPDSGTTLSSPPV

| IC50 [3] [µM] | Compound | inhibition (INH) (MCF7 [1]) [%] | IC50 (MCF7 [2]) | IC50 (HepG2) [µM] |
| --- | --- | --- | --- | --- |
|  | O=C(O)Cn1c(-c2ccco2)nc2ccccc21 | 61 | 63.1 µM | 149 |
| 0.64 | O=C(Cn1c(-c2ccco2)nc2ccccc21)N/N=C/c1ccccc1Cl | 94 | 26.1 µM | 25.9 |
|  | CCOC(=O)CSc1nnc(Cn2c(-c3ccco3)nc3ccccc32)s1 | 92 | 28.5 µM | 62.1 |
|  | c1ccc2[nH]c(-c3ccc(CN4CCOCC4)o3)nc2c1 | 58 | 55.5 µM | 128 |
|  | S=c1[nH]nc(Cn2c(-c3ccco3)nc3ccccc32)s1 | 14 | 52.6 µM | 47.6 |
|  | CCOC(=O)Cn1c(-c2ccc(C)o2)nc2ccccc21 | 25 | 63.5 µM | > 176 |
|  | NC(=O)/C(=C\c1ccccc1)n1c(-c2ccco2)nc2ccccc21 | 80 | 38.6 µM | 63 |
| 1.41 | NNC(=O)CSc1nnc(Cn2c(-c3ccco3)nc3ccccc32)s1 | 96 | 21.4 µM | 26.9 |
|  | NNC(=O)Cn1c(-c2ccco2)nc2ccccc21 | 19 |  | > 195 |
|  | SC1=NNCC(n2c(-c3ccco3)nc3ccccc32)=N1 | 40 | 60.5 µM | 62.1 |
|  | ClC(Cl)(Cl)c1nnc(Cn2c(-c3ccco3)nc3ccccc32)o1 |  | > 131 µM | 85.6 |
|  | COC(=O)Cn1c(-c2ccco2)nc2ccccc21 | 61 | 80.6 µM | 67.3 |
|  | Cc1ccc(-c2nc3ccccc3n2Cc2nnco2)o1 |  | > 177 µM | 132 |
|  | Cc1ccc(-c2nc3ccccc3n2CC(=O)O)o1 | 20 | 139 µM | > 195 |
| 1.26 | Cc1ccc(-c2nc3ccccc3n2CC(=O)N/N=C/c2ccccc2Cl)o1 | 96 | 21.2 µM | 22.6 |
|  | N=C1N=C(n2c(-c3ccco3)nc3ccccc32)CN1 | 22 | 93 µM | 63.5 |

| IC50 [3] [µM] | Compound | inhibition (INH) (MCF7 [1]) [%] | IC50 (MCF7 [2]) | IC50 (HepG2) [µM] |
| --- | --- | --- | --- | --- |
|  | CNC(=O)c1cc(Oc2ccc(NC(=O)Nc3ccc(Cl)c(C(F)(F)F)c3)cc2)ccn1 [SORAFENIB] | 95.75 | 4.33 µg/mL |  |
|  | CCOC(=O)Cn1c(-c2ccco2)nc2ccccc21 | 57 | 57.3 µM | > 185 |
|  | N#CCn1c(-c2ccco2)nc2ccccc21 | 39 | 88.1 µM | 88.1 |
|  | N#C/C(=C1/SCC(=O)N1c1ccccc1)n1c(-c2ccco2)nc2ccccc21 | 55 | 55.9 µM | 39.6 |
|  | O=C1CS/C(=C/n2c(-c3ccco3)nc3ccccc32)N1 | 86 | 29.1 µM | 31.1 |
|  | Cc1ccc(-c2nc3ccccc3n2C(=O)n2c(-c3ccc(C)o3)nc3ccccc32)o1 | 9 | 58.3 µM | > 118 |
|  | Cc1ccc(-c2nc3ccccc3n2CC(=O)NN)o1 | 24 | 68.3 µM | > 185 |
|  | Cc1ccc(-c2nc3ccccc3n2C(=O)C(=O)n2c(-c3ccc(C)o3)nc3ccccc32)o1 | 17 | 65.6 µM | > 111 |
|  | CC/C(=C(\c1ccccc1)c1ccc(OCCN(C)C)cc1)c1ccccc1 [TAMOXIFEN] | 98 |  |  |
|  | O=C(CCl)n1c(-c2ccco2)nc2ccccc21 | 40 | 60.9 µM | 60.9 |
|  | COC(=O)Cn1c(-c2ccc(C)o2)nc2ccccc21 | 38 | 87 µM | > 185 |
|  | c1coc(-c2nc3ccccc3[nH]2)c1 [FUBERIDAZOLE] | 43 | 106 µM | 103 |
|  | N=C(Cn1c(-c2ccco2)nc2ccccc21)NN | 27 | 53.1 µM | 74.5 |
|  | Cc1ccc(-c2nc3ccccc3[nH]2)o1 | 39 | 55.6 µM |  |
|  | NC(=O)Cn1c(-c2ccco2)nc2ccccc21 | 13 | 118 µM | 157 |
|  | NC(=O)/C(=C\c1ccccc1Cl)n1c(-c2ccco2)nc2ccccc21 | 57 | 40 µM | 44.8 |
